Assay results from different studies.
Values after ≈ are worked out from the molar mass of the structure shown.

| Structure (SMILES) | tested on | assay | test system | conditions | quantity | value |
| --- | --- | --- | --- | --- | --- | --- |
| NNC(=O)c1ccncc1 | Mycobacterium marinum | microbial growth | – | – | MIC90 | 40 µM (≈ 5.49 µg/mL) |
| Cc1nc(Nc2ncc(C(=O)Nc3c(C)cccc3Cl)s2)cc(N2CC[C@H](O)C2)n1 | SU-DHL-5 | cell growth or viability, ATP luminescence | – | 10 µM, 72 h | inhibition | 98% |
| CO[C@H]1/C=C/O[C@@]2(C)Oc3c(C)c(O)c4c(O)c(c(/C=N/N5CCN(C)CC5)c(O)c4c3C2=O)NC(=O)/C(C)=C\C=C\[C@H](C)[C@H](O)[C@@H](C)[C@@H](O)[C@@H](C)[C@H](OC(C)=O)[C@@H]1C | Mycobacterium marinum | microbial growth | – | – | MIC90 | 10 µM (≈ 8.23 µg/mL) |
| O=c1[nH]ncc(NN=Cc2cn(-c3ccccc3)nc2-c2ccccc2)c1Cl | CCRF-CEM | cell growth or viability | – | 48 h | CC50 | 4.78 µM |
| CC(C)(C#Cc1ccc(-c2ccc(Cl)c3c(NS(C)(=O)=O)nn(CC(F)(F)F)c23)c([C@@H](CC2CCCC2)NC(=O)Cn2nc(C(F)(F)F)c3c2C(F)(F)[C@H]2C[C@@H]32)n1)S(C)(=O)=O | Human immunodeficiency virus 1 | viral replication, inhibitor | – | – | EC50 | 0.0123 µM |
| CCOC(=O)c1c(N(CC)CC)c2c([nH]c1=O)CCC2 | Human immunodeficiency virus 1 | viral replication, inhibitor | IIIB | 72 h | EC50 | 79.3 µM |
| CC(C)(C#Cc1ccc(-c2ccc(Cl)c3c(NS(C)(=O)=O)nn(CC(F)(F)F)c23)c([C@H](CC2CCCCC2)NC(=O)Cn2nc(C(F)(F)F)c3c2C(F)(F)[C@H]2C[C@@H]32)n1)S(C)(=O)=O | Human immunodeficiency virus 1 | viral replication, inhibitor | – | – | EC50 | 0.0007 µM |
| Cc1ccc(-c2nn(-c3ccccc3)cc2C=Nc2c(N)nc(S)nc2O)cc1 | CCRF-CEM | cell growth or viability | – | 48 h | CC50 | < 20 µM |
| CCCNc1c2c([nH]c(=O)c1C(=O)OCC)CCC2 | Human immunodeficiency virus 1 | viral replication, inhibitor | IIIB | 72 h | EC50 | 30.6 µM |
| CC(C)(C#Cc1ccc(-c2ccc(Cl)c3c(NS(C)(=O)=O)nn(CC(F)(F)F)c23)c([C@H](CC2CC2)NC(=O)Cn2nc(C(F)(F)F)c3c2C(F)(F)[C@@H]2C[C@H]32)n1)S(C)(=O)=O | Human immunodeficiency virus 1 | viral replication, inhibitor | – | – | EC50 | 0.0009 µM |
| CCOC(=O)c1c(NCCC(C)C)c2c([nH]c1=O)CCC2 | Human immunodeficiency virus 1 | viral replication, inhibitor | IIIB | 72 h | EC50 | 9.09 µM |
| O=C(N[C@@H](CSCc1ccccc1)C(=O)NO)c1ccccc1 | HCC4006 | cell growth or viability, MTT | – | 48 h | IC50 | 68.2 µM |
| C=CCNc1c2c([nH]c(=O)c1C(=O)OCC)CCC2 | Human immunodeficiency virus 1 | viral replication, inhibitor | IIIB | 72 h | EC50 | > 100 µM |
| CC(=O)ON=C1C=CC(=C(C#N)c2ccccc2)C=C1 | HDF-1 | cell growth or viability, MTT | – | 48 h | IC50 | 24.9 µg/mL |
